Source: PubChem
HCV NS3 hel inh = blocks Hepatitis C virus NS3 helicase unwinding | actives 0.56% (n = 290,000) | NS3 helicase DNA unwinding, Cy5 molecular beacon fluorescence | inhibition, % at 10.9 µM;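 active = inhibition above the mean of all tested compounds plus 3 SD, set per campaign, cut at about 35% in these data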
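System: NS3 helicase fragment of HCV / Schedule: 1 h at 25 °C / Control set: DMSO alone as 0% and 110 µM thioflavine S as 100% / Reagent: Cy5/quencher beacon DNA duplex and ATP to start / Technique: Cy5 fluorescence / Replication: singlicate / Evaluation: % inhibition of end-to-start signal ratio versus controls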
eIF4H inh = inhibitors of RNA binding by human eIF4H. actives 0.94% (n = 290,000). Q15056. inhibition, % at 35 µM. eIF4H fluorescence polarization binding assay;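 note: calls also rest on retests at 20 µM and on dose response follow-up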
ZTA DNA inh = counter-screen for EBNA-1 inhibitors: inhibitors of Epstein-Barr virus ZTA. actives 0.15% (n = 320,000). inhibition, % at 11 µM. ZTA-DNA binding, fluorescence polarization. P03206; in the data active = inhibition above about 33%
PABP FP inh = blocks human PABP binding to poly(A) RNA; P11940; fluorescence polarization; inhibition, % at 35 µM; actives 1% (n = 290,000);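 note: calls also rest on retests at 20 µM and on dose response follow-up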
Target sequence (P11940 whole entry, looked up): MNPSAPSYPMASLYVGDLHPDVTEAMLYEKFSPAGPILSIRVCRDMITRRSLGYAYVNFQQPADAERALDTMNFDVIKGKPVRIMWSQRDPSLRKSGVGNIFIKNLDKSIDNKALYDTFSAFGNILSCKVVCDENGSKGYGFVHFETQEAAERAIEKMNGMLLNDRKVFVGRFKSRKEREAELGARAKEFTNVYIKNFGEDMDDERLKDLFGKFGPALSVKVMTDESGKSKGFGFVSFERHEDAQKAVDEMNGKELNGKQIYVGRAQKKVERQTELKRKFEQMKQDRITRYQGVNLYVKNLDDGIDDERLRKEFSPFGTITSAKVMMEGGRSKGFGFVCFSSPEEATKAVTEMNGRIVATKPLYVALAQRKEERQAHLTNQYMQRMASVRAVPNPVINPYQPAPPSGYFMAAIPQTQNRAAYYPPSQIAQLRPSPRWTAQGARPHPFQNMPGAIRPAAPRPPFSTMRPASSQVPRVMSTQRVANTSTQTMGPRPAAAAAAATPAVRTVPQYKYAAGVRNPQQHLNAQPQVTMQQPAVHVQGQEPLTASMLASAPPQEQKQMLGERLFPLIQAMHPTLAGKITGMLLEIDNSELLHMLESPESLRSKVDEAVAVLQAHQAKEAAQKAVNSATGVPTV
MLLE-PAM2 inh = blocks PAM2 peptide binding to the PABP1 MLLE domain | actives 0.36% (n = 360,000) | GST-MLLE / FITC-PAM2 fluorescence polarization | AID 588489 | inhibition, % at 20 µM | P11940; in the data active = inhibition above about 35%, passing the limit was not always enough
EBNA-1 inh = blocks EBNA-1 binding to DNA; EBNA-1 DNA binding, fluorescence polarization; inhibition, % at 14.8 µM; actives 0.34% (n = 300,000); in the data active = inhibition above about 28%
EBNA-1 confirm = EBNA-1 (EBV) inhibition, confirmation; shares compounds with EBNA-1 inh; Recombinant EBNA-1 DBD, Cy5-DNA fluorescence polarization; inhibition, % at 14.8 µM; actives 35% (n = 830);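 active = mean inhibition across replicates above a set limit taken from the earlier primary screen, cut at about 28% in these data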
ZTA counter trip = counter-screen for EBNA-1 inhibitors: Epstein-Barr virus ZTA inhibitors, triplicate. Zta-ZRE DNA binding, Cy5 fluorescence polarization. inhibition, % at 11.1 µM. 830 tested, under 10 active. shares compounds with EBNA-1 inh;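 active = mean inhibition over triplicates above a set limit taken from the primary EBNA-1 screen, cut at about 37% in these data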;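 note: purified full length Zta protein with Cy5 labeled ZRE DNA probe; inhibitors lower polarization by freeing the labeled DNA probe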
Large screens that a line does not name were inactive (follow-up assays come after a bar, where shown). An excerpt weighted towards active compounds, which were near 2.1% of everything screened. Unless noted, the rule behind the calls is not given here.

Nc1nc(Sc2ccc(C(F)(F)F)cc2[N+](=O)[O-])n[nH]1	none
O=C(O)c1ccc2c(c1)C(=O)N(CCc1ccccc1)C2=O	none
COc1cccc(-n2nnc3c(=O)n(Cc4ccc(Br)cc4)cnc32)c1	EBNA-1 inh 35 | EBNA-1 confirm inactive | ZTA counter trip inactive
CCOc1cc(C(=O)OCC(=O)c2c(N)n(C)c(=O)n(C)c2=O)cc(OCC)c1OCC	EBNA-1 inh 76 | EBNA-1 confirm 61 | ZTA counter trip inactive
Cn1cccc1/C=C1\SC(=S)N(NC(=O)c2ccc(F)cc2)C1=O	eIF4H inh inconclusive, PABP FP inh inconclusive
COc1ccc(NC(=O)c2ccco2)cc1NC(=O)c1ccco1	none
O=S(=O)(Nc1nc2ccccc2nc1Nc1cccc(S(=O)(=O)N2CCCCC2)c1)c1ccccc1	EBNA-1 inh 37 | EBNA-1 confirm inactive | ZTA counter trip inactive
COC(=O)c1sc(NC(=O)COc2ccc(OC)cc2)nc1C	EBNA-1 inh 30 (no result: eIF4H inh, PABP FP inh) | EBNA-1 confirm inactive | ZTA counter trip inactive
COC(=O)Cc1c(C)c2ccc(OC(C)C)cc2oc1=O	none
NS(=O)(=O)c1ccc(NC(=S)NC(=O)c2ccc3c(c2)OCO3)cc1	EBNA-1 inh 61 | EBNA-1 confirm 72 | ZTA counter trip inactive
Cn1c(=O)c2[nH]c(N=NN3CCCCC3)nc2n(C)c1=O	none (no result: HCV NS3 hel inh, eIF4H inh, ZTA DNA inh, PABP FP inh, EBNA-1 inh)
CCOC(=O)/C=c1\s/c(=C\c2ccc(C(F)(F)F)cc2)c(=O)n1CC(=O)NCc1ccco1	none
O=C(CSc1n[nH]c(-c2ccco2)n1)Nc1sc2c(c1C(=O)Nc1ccccc1)CCCC2	EBNA-1 inh 36 | EBNA-1 confirm inactive | ZTA counter trip inactive
COc1ccccc1/C=C/C(=O)OCC(=O)c1c(N)n(C)c(=O)n(C)c1=O	EBNA-1 inh 48 | EBNA-1 confirm inactive | ZTA counter trip inactive
NC(=O)C[N+]1(CC#CC(O)(c2ccccc2)c2ccccc2)CCCC1	EBNA-1 inh 128 | EBNA-1 confirm inactive | ZTA counter trip inactive
Cc1cc(C(=O)OCC(=O)c2c(N)n(C)c(=O)n(C)c2=O)c(C)n1-c1ccccc1	EBNA-1 inh 41 | EBNA-1 confirm 82 | ZTA counter trip inactive
O=C(CSc1ccccn1)Nc1ccccc1F	none
C[C@H](NC(=O)c1[nH]cnc1C(=O)Nc1ccc(CNC(=O)OC(C)(C)C)cc1)C(=O)OC(C)(C)C	none (no result: HCV NS3 hel inh)
NS(=O)(=O)c1ccc(NC(=O)/C=C/c2cccs2)cc1	EBNA-1 inh 55 | EBNA-1 confirm inactive | ZTA counter trip inactive
Cc1cccc(NC(=O)c2cc(S(=O)(=O)N3CCc4ccccc43)cn2C)c1C	EBNA-1 inh 28 | EBNA-1 confirm 39 | ZTA counter trip inactive
CCOC(=O)c1cccc(NC(=O)CSc2nnc(C)n2CC2CCCO2)c1 (configuration not stated)	none
CS(=O)(=O)c1ccc(-c2cccc(NC(=O)c3ccc(Br)o3)c2)nn1	EBNA-1 inh 38 (no result: HCV NS3 hel inh, eIF4H inh, PABP FP inh) | EBNA-1 confirm 28 | ZTA counter trip inactive
CCc1ccc(CCC(=O)Nc2nc(CC(C)=O)ns2)o1	none
O=C(NCCc1c[nH]c2ccccc12)C(=O)Nc1ccccc1	EBNA-1 inh 35 | EBNA-1 confirm inactive | ZTA counter trip inactive
Cc1ccc(C)c(N2C(=N)S/C(=C\c3ccc(-c4ccccc4C(=O)O)o3)C2=O)c1	none
O=C1NC2(Nc3ccccc31)C(=O)Nc1ccc(Br)cc12 (configuration not stated)	none
CCOC(=O)c1sc(NC(=O)COc2ccc3c(c2)OCO3)nc1C	EBNA-1 inh 65 | EBNA-1 confirm 124 | ZTA counter trip inactive
COc1ccc(N=C2NC(=O)/C(=C/C=C/c3ccccc3)S2)cc1	EBNA-1 inh 32 | EBNA-1 confirm 29 | ZTA counter trip inactive
Cc1ccc(C)c(NC(=O)Cn2nc(-c3ccccc3)nc2-c2ccccc2)c1	EBNA-1 inh 50 | EBNA-1 confirm inactive | ZTA counter trip inactive
COC(=O)c1ccccc1NC(=O)NCc1ccncc1	none
COC(=O)C1=C(CSc2nc3ccccc3s2)NC(=O)NC1c1ccc(F)cc1 (configuration not stated)	EBNA-1 inh 42 | EBNA-1 confirm inactive | ZTA counter trip inactive
CC(=O)c1sc(NC(=O)COc2ccc(Br)cc2)nc1C	EBNA-1 inh 43 | EBNA-1 confirm inactive | ZTA counter trip inactive
Cc1ccc(Cn2c([N+](=O)[O-])cnc2C)cc1	none
COc1ccc(/C=C/C(=O)Oc2cccc(/C=N/NC(=O)COc3c(C)cccc3C)c2)cc1	EBNA-1 inh 39 | EBNA-1 confirm 74 | ZTA counter trip inactive
Cc1cc(C)nc(NC(=S)NC(=O)c2ccccc2F)n1	none (no result: HCV NS3 hel inh, eIF4H inh, PABP FP inh)
CCOC(=O)c1ccc(CNC(=O)CSc2nc(NC(=O)c3ccccc3)c3c(C)c(C)oc3n2)cc1	EBNA-1 inh 40 | EBNA-1 confirm inactive | ZTA counter trip inactive
Cc1c(N2C(=O)c3ccc(Br)cc3C2=O)c(=O)n(-c2ccccc2)n1C	none
COC(=O)c1ccc2c(=O)n(NC(C)=O)c(=S)[nH]c2c1	none
N#C/C(=N\Nc1cccc(C(F)(F)F)c1)C(=O)c1csc(-c2cccnc2)n1	EBNA-1 inh 50 | EBNA-1 confirm inactive | ZTA counter trip inactive
Cc1ccc(C(=O)CSc2nnc(-c3c[nH]c4ccccc34)o2)cc1	EBNA-1 inh 29 | EBNA-1 confirm inactive | ZTA counter trip inactive
CCS(=O)(=O)CCn1c([N+](=O)[O-])cnc1C	none
CCC(=O)Nc1nc(C)c(-c2csc(Nc3cccc(C(=O)O)c3)n2)s1	none
COc1ccc(N2C(=O)N(Cc3ccccc3F)c3ccccc3S2(=O)=O)cc1	none (no result: ZTA DNA inh, MLLE-PAM2 inh, EBNA-1 inh)
N/C(=N/OC(=O)c1ccccc1Cl)c1nonc1N	none
Cc1cc(C(=O)O)ccc1NCc1ccncc1	none
CC(C)C(=O)Nc1ncc(C(F)(F)F)cc1Cl	none
CCCNC(=O)c1ccc2c(=O)c(O)c(-c3ccc(OC)cc3)[nH]c2c1	EBNA-1 inh 32 (no result: HCV NS3 hel inh) | EBNA-1 confirm inactive | ZTA counter trip inactive
O=C1c2ccccc2C(=O)N1CCCCN(C(=O)c1cc2ccccc2oc1=O)c1ccc(Cl)cc1	EBNA-1 inh 37 | EBNA-1 confirm inactive | ZTA counter trip inactive
CC(C)c1ccc2nc3sc(C(=O)N4CCc5ccccc5C4)c(N)c3cc2c1	none
CCOc1ccc(CCNC(=O)Cn2c(=O)c3cccn3c3cccnc32)cc1	none
NC(=O)c1nsc(C(=O)N(c2cccc(F)c2)C(C(=O)NC2CCCC2)c2ccc(O)cc2)c1N (configuration not stated)	none
